MITF TRPM1 HTS: MITF TRPM1 promoter activation in melanoma cells; SK-MEL-5 TRPM1-promoter luciferase, 24 h; % of positive control, neutral wells = 0; activation, % at 12.5 µM; 300,000 compounds, 0.75% hits; AID 588334;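 active = mean activation of at least 80% with every replicate also reaching 80%; inconclusive = mean reaches 80% but some replicate falls short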;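 also: 0% = neutral control wells and 100% = parthenolide positive control wells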
PGC1a acetyl inh: modulators of PGC1a acetylation. U2OS PGC1a acetylation, AlphaScreen anti-acetyl-lysine; with virally co-expressed GCN5 acetyltransferase. inhibition, % at 15.6 µM. 350,000 compounds, 0.17% hits. AID 651687;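 active = every replicate shows inhibition of at least 40%; inconclusive = mean inhibition at least 40% but some replicate below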;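 also: 0% = neutral control wells and 100% = positive control wells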
Wnt act: activators of Wnt/beta-catenin signaling; Wnt/beta-catenin reporter cell assay, activator, plate reader; activation, % at 9.35 µM; 300,000 compounds, 1.2% hits; AID 743398; in the data active = activation above about 30%, passing the limit was not always enough; inconclusive = no clear call, values can overlap the other calls;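 also: 0% = neutral control wells and 100% = positive control wells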
Cneo AK release: causes C. neoformans cell lysis; adenylate kinase release luminescence, 4 h; normalised: neutral wells 0, clomiphene wells 100; lysis activity, % at 15 µM; 360,000 compounds, 0.2% hits; AID 651654;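 active = mean lysis activity across replicates of at least 80%, whatever share of replicates individually reach that level; inactive = mean lysis activity below 80%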
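Material: C. neoformans cells; Schedule: 4 h static compound exposure, 37 °C, read 1 h post-reagent; Measured by: adenylate kinase release luminescence; Read-out: signal increase indicating cell lysis; Controls: Clomiphene as positive lysis control.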
The depositor's hits bear a star; u = inconclusive; x = no result shown. The list is not random: actives were taken first. Their share in the collection is about 1.5%.

SMILES	MITF TRPM1 HTS	PGC1a acetyl inh	Wnt act	Cneo AK release
Cc1ccc(Cl)c(OCC(=O)Nc2cccnc2)c1	101*	x	27	10
c1ccc(COc2ccc(-c3csnn3)cc2)cc1	94*	-4	x	-1
O=C(Nc1ccc(-c2nc3cccnc3s2)cc1)c1ccc(Br)o1	x	x	39*	-2
CCN(CC)S(=O)(=O)c1cccc(-c2nc3n(n2)Cc2ccccc2-3)c1	-16	-19	-2	-1
CCCCn1c(-c2ccoc2C)n[nH]c1=S	x	9	43*	1
O=C(CN1CCOCC1)NCC[C@H]1CC[C@H](NS(=O)(=O)c2ccc(F)cc2)[C@@H](CO)O1	x	-1	x	0
O=C(O)c1ccc(-c2ccc(-c3ccccc3)cc2)s1	-81	x	x	-3
CC1CCCN(C(=O)CNC(=O)c2sc3ccccc3c2Cl)C1 (configuration not stated)	126*	x	24	2
CCN1CCN(C(=O)c2cc3ccc(OC)cc3[nH]2)CC1	95*	0	11	-3
Cc1ccc(-c2cc(C(=O)N3CCCC3)no2)cc1	-9	-7	1	-13
O=C(CC(Nc1ccc(Cl)cc1)C(=O)O)c1ccccc1 (configuration not stated)	73	-8	47*	2
O=C(NCCS(=O)(=O)NCCc1ccccc1)c1ccc2c(c1)OCO2	108*	x	-1	-6
O=C(c1ccc2nc(Cc3cccc(Cl)c3)oc2c1)N1CCOCC1	102*	x	19	-2
O=C(N/N=C/c1ccc([N+](=O)[O-])cc1)c1cccs1	x	-2	38*	0
CCOC(=O)c1nn(-c2ccc(C)cc2)cc1O	73	-9	x	-5
COC(=O)c1ccc(/C=N/Nc2nc(C)c(C)s2)cc1	x	2	34*	2
Cc1csc(NC(=O)c2ccc(N3CCCC3=O)cc2)n1	-41	x	35*	x
NC(=O)c1ccsc1NC(=O)c1cc(=O)c2ccccc2o1	130*	7	22	0
CO[C@H]1CN(C)C(=O)c2ccc(NS(C)(=O)=O)cc2OC[C@H](C)N(C)C[C@H]1C	x	3	x	54
O=C(NCc1cccnc1)c1ccccc1NS(=O)(=O)c1ccc(F)cc1	-11	-2	-4	-4
C[C@@H]1CN([C@@H](C)CO)C(=O)Cc2cc(NC(=O)Nc3ccc(C(F)(F)F)cc3)ccc2O[C@@H]1CN(C)CC1CCCCC1	x	-11	x	2
COc1cc(CO)cc(I)c1O[C@H]1C=C(C(=O)NCCO)C[C@@H](N(C(=O)c2cc3ccccc3oc2=O)C2CCCCCC2)[C@@H]1O	x	x	x	-4
COc1ccc(S(=O)(=O)Nc2ccc3c(c2)C(=O)N([C@H](C)CO)C[C@@H](C)[C@H](CN(C)Cc2ccc(Cl)c(Cl)c2)OCCCC[C@H](C)O3)cc1	x	31	x	30
c1ccc(CSc2nnc(NC3CCCCC3)s2)cc1	x	x	42*	4
COc1ccc(NC(=O)Nc2ccc3c(c2)C(=O)N([C@H](C)CO)C[C@H](C)[C@H](CN(C)C(=O)Cc2ccccc2)OCCCC[C@H](C)O3)cc1	x	0	x	101*
SMILES	MITF TRPM1 HTS	PGC1a acetyl inh	Wnt act	Cneo AK release
Cc1noc(C)c1NC(=O)NCC[C@H]1CC[C@H](NC(=O)Cc2cccnc2)[C@@H](CO)O1	x	8	x	4
Cc1ccc(C(=O)NC2CCCC2)s1	12	x	0	-1
CN1[C@@H]2c3ccc(-c4ccc(F)cc4)c(=O)n3C[C@H]1[C@H](CO)[C@H]2C(=O)Nc1nccs1	x	x	x	1
CCCn1ncc2c(Nc3ccc(C)c(C)c3)ncnc21	98*	-1	20	6
CSc1nc(N)n2nc(-c3ccc(Cl)cc3)cc2n1	x	8	49*	-3
O=C(COc1ccc(Cl)cc1Cl)NC(=O)NC1CCCC1	127*	-12	21	1
O=C(Nc1nccs1)c1ccc(N2CCOCC2)c([N+](=O)[O-])c1	64	x	43*	-1
COC(=O)c1ccc(/C=C(\C#N)c2ccccn2)cc1	107*	12	10	-8
NC(=O)c1ccccc1N/C=C/C(=O)c1ccc(F)cc1	48	3	54*	-8
C[C@@H]1CN([C@H](C)CO)C(=O)c2cccc(NS(=O)(=O)c3ccccc3)c2O[C@H]1CN(C)C(=O)Nc1ccc2c(c1)OCO2	x	4	x	3
COc1ccccc1-c1ccc2n(c1=O)C[C@@H]1[C@@H](CO)[C@H](C(=O)N3CCCCC3)N(C)[C@H]21	x	x	x	47
COC(=O)C1C(=O)C2=C(CC1C)Nc1ccccc1NC2c1ccc(C)s1 (configuration not stated)	15	x	-2	x
CN1CCN(c2ccc(NC(=O)c3ccc(Br)o3)cc2)CC1	34	x	17	1
CO[C@H]1CN(C)C(=O)c2ccc(NC(=O)Nc3cc(F)ccc3F)cc2OC[C@H](C)N(C(=O)c2cnccn2)C[C@H]1C	x	-5	x	x
